# Assay outcomes (PubChem BioAssay)
# HUVEC inhibit – inhibitors of human endothelial cell proliferation | HUVEC proliferation, CellTiter-Glo luminescence, 72 h; stronger effect = lower value | 86,000 compounds, 1.1% hits | viability, % at 10 µM (by protocol);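 active = viability at or below 30%; inactive = viability above 30%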
# PTEN del growth – growth suppressors of cells with PTEN tumor suppressor deletion. HCT116 PTEN-null viability, CellTiter-Glo, 60 h; stronger effect = lower value. viability, % at 10 µM. 140,000 compounds, 1.2% hits. AID 827;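 active = viability at or below a set limit, 4 SD under the median of all tested compounds, cut at about 3.7% in these data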;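 also: PTEN knockout HCT116 line with beta catenin targeted HCT116 as companion control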
# Lung fibro prol – blocks proliferation of human lung fibroblasts; LL 47 human lung fibroblast viability, ATP luminescence; stronger effect = lower value; viability, % at 10 µM; 85,000 compounds, 1.1% hits; AID 719;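 active = viability at or below 50% in the single dose screen; inactive = viability above 50%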;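 also: compound exposure lasted 72 h before the ATP readout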
#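 Times – overnight cell rest, 72 h compound treatment at 37 °C · Test system – human lung fibroblast line LL 47, low passage · Amount – 1,150 cells in each well · Controls – cell-only wells, no compound · Doses – 0.1% DMSO in all compound wells · Measured by – CellTiter-Glo luminescence · Buffer or medium – IMEM plus 15% FBS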
# H69AR growth 86K – growth inhibitors of human H69AR lung tumor cells. H69AR lung tumor viability, ATP luminescence, 72 h; stronger effect = lower value. AID 598. viability, % at 10 µM. 85,000 compounds, 6% hits;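 active = viability at or below 40%; inactive = viability above 40%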;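 also: multidrug resistant small cell line overexpressing MRP-1 efflux transporter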
# HCT116 bCat-KO – beta-catenin-lacking colon tumor cell growth suppression; 140,000 compounds, 1.5% hits; viability, % at 10 µM; HCT116 beta-catenin knockout viability, CellTiter-Glo, 60 h; stronger effect = lower value; AID 818;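 active = viability at or under a set limit, the compound median less 4 SD, cut at about 6% in these data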
# A number is an active result; – = inactive; · = no result shown. This excerpt belongs to a sample that is enriched for hits.
SMILES,HUVEC inhibit,PTEN del growth,Lung fibro prol,H69AR growth 86K,HCT116 bCat-KO
N/C(Cc1ccc([N+](=O)[O-])cc1)=N\OC(=O)c1ccc2ccccc2c1,24,–,–,–,–
O=C(CN1CCOCC1)Nc1ccccc1Sc1ccc(Cl)cc1,·,–,·,·,–
O=c1cc(Nc2ccc3c(c2)OCO3)[nH]c(=O)n1-c1ccc(Br)cc1,–,–,–,35.4,–
CCCNC(=O)CSc1nc(-c2cccs2)cc(C(F)(F)F)n1,–,–,–,–,–
COc1ccc(OC)c(NC(=O)C(=O)NNC(=O)c2cccs2)c1,·,–,·,·,–
CC1CC(C)CN(Cc2nc(N)nc(Nc3ccc4ccccc4c3)n2)C1 (centres undefined),–,–,–,12,–
CCCCCCNC(=O)CC(NS(=O)(=O)c1ccc(OC)cc1)C(C)C (centres undefined),·,–,·,·,–
CCc1ccc2c(c1)[C@]1(C(=O)N2)[C@@H]2C(=O)N(Cc3ccccc3)C(=O)[C@@H]2[C@@H]2CCCN21,–,–,–,–,–
CC(O/N=C\c1ccccc1O)C(=O)Nc1ccccc1C(=O)N1CCOCC1 (centres undefined),·,–,·,·,–
CN(C)S(=O)(=O)c1ccc(C(=O)Nc2nnc(-c3ccc4c(c3)CCCC4)o2)cc1,–,–,–,27.9,–
CC(C)CN=C(NS(=O)(=O)c1ccccc1)C(Cl)(Cl)Cl,·,–,·,·,4.7
CC(=O)c1cc2c(cc1NS(=O)(=O)c1ccc3c(c1)OCCO3)OCO2,–,–,–,–,–
Cc1ccc(Nc2nc3ccccc3nc2-n2nc(C)cc2C)cc1,–,–,–,–,–
C=CCOC(=O)C1=C(C)NC(SCC(=O)N(CC)CC)=C(C#N)C1c1ccco1 (centres undefined),–,–,–,35,–
COc1ccc(N2CCN(CC(O)c3c[nH]c4ccc(OC)cc34)CC2C)cc1 (centres undefined),–,–,–,35.2,–
CN(C)c1ccc(NC(=O)COC(=O)c2cc(=O)c3ccccc3o2)cc1,·,–,·,·,–
COC(=O)c1c(NC(=O)CC2SC(N)=NC2=O)sc2c1CCC(C(C)(C)C)C2 (centres undefined),·,–,·,·,–
Nc1nnnn1/N=C/C(Br)=C/c1ccccc1,–,3.2,·,0.9,–
CC(=O)OCCNc1cc(SCc2ccco2)c2nonc2c1[N+](=O)[O-],·,1.0,·,·,1.1
Cc1c(C(=O)Nc2ccc(F)cc2)oc2ccc(S(=O)(=O)N3CCCC3)cc12,–,–,–,–,–
COc1ccc(OC)c(-c2cc(C3CCN(c4cc(Cl)nc(N)n4)CC3)[nH]n2)c1,·,2.5,·,·,1.7
COc1ccc(CS(=O)(=O)/C(Cl)=C(/Cl)C(=O)Nc2ccc(OC)nc2)cc1,2.6,–,4.8,0.0,–
CC(=O)c1c(C)[nH]c(C(=O)CSc2nnc(-c3ccco3)n2Cc2ccccc2)c1C,–,–,–,39.1,–
Cc1ccc(OC2=NS(=O)(=O)c3ccccc32)cc1,–,–,–,31,–
COc1ccc(C2c3c(ncn(CCN4CCOCC4)c3=N)Oc3ccc4ccccc4c32)cc1OC (centres undefined),–,–,–,1.9,–
SMILES,HUVEC inhibit,PTEN del growth,Lung fibro prol,H69AR growth 86K,HCT116 bCat-KO
CCN(CC)C(=S)SCC(=O)c1ccccc1,·,–,·,·,–
CC(=O)c1ccc(-n2c(SCC(=O)c3c[nH]c4ccccc34)nc3ccccc3c2=O)cc1,·,–,·,·,–
c1ccc(-n2ncc3c(NCc4ccc5c(c4)OCO5)ncnc32)cc1,–,–,–,–,–
O=C(NCc1ccc(Cl)cc1)C(=O)NCC1OCCN1C(=O)c1cccs1 (centres undefined),·,–,·,·,–
Cc1nc2ccccc2n1-c1nc(-c2ccco2)cc(C(F)(F)F)n1,·,2.7,·,·,3.1
Cn1c(C(=O)N2CCN(c3ccc(Cl)cc3)CC2)cc2c(=O)[nH]c3ccccc3c21,–,–,–,34,–
O=C(Nc1ccc(Cl)cc1)Nc1nnc(-c2ccncc2)s1,·,2.1,·,·,4.3
O=C(Nc1ccccc1)OCc1cc(-c2ccccc2Cl)on1,·,–,·,·,–
O=C1CC(c2cccs2)c2cc3c(cc2N1)OCCO3 (centres undefined),–,–,–,18,–
COc1ccccc1N1CCN(CCCNC(=O)Nc2ccccc2C)CC1,–,–,–,–,–
O=C(Cn1cnc([N+](=O)[O-])c1)Nc1cc(Oc2ccc(Cl)cc2Cl)cc([N+](=O)[O-])c1,–,–,–,9.9,–
Cc1ccc(Cl)cc1N1CCN(C(=O)Cc2cn(C)c3ccccc23)CC1,–,–,–,34,–
O=C(NCc1ccc2c(c1)OCO2)C1CC(c2ccc(Cl)cc2)=NO1 (centres undefined),–,–,–,–,–
Cc1cc(OCc2cn3cccnc3n2)ccc1Cl,·,–,·,·,–
O=C1/C(=C/c2cccnc2)Oc2cc(OS(=O)(=O)c3ccc(Cl)cc3)ccc21,–,–,–,–,–
COc1ccc(C(=O)/C=C/c2cccs2)c(OC(=O)c2cccc([N+](=O)[O-])c2)c1,·,–,·,·,–
CC(=O)Oc1ccc2ccccc2c1C(NC(=O)Cc1ccccc1)c1ccc(Cl)cc1 (centres undefined),·,0.9,·,·,0.8
CCN(CC)C(=S)SSC(=S)N(CC)CC,·,0.9,·,·,1.1
O=C1OC(c2ccc(Cl)cc2)/C(=C(/O)c2ccccc2)C1=O (centres undefined),–,–,–,–,–
Fc1ccc(-c2cc(C(F)(F)F)nc(NCc3cccs3)n2)cc1,·,–,·,·,–
Cc1ccc2[nH]c3c(c2c1)CN(C(=O)CN1c2ccc(F)cc2CCC1C)CC3 (centres undefined),–,–,–,11.2,–
CCOC(=O)c1cnc(-n2nc(C)cc2C)nc1NC(C)c1ccccc1 (centres undefined),–,3.6,17,2.0,2.3
COC(=O)c1ccccc1NC(=O)CN1CCC(n2nnc3cc(C)ccc32)CC1,–,·,–,–,·
COC(=O)/C=c1/s/c(=C(/C#N)C(=O)N2CCCCC2)n(-c2ccccc2)c1=O,–,–,–,35.9,–
Cc1ccc(C2Nc3ccccc3C(=O)N2Cc2ccco2)cc1 (centres undefined),–,–,–,29.8,–
SMILES,HUVEC inhibit,PTEN del growth,Lung fibro prol,H69AR growth 86K,HCT116 bCat-KO
COc1ccccc1NC(=O)N1CCC(c2nc3cc(C)c(C)cc3[nH]2)CC1,–,–,48,27,–
Cc1nc([N+](=O)[O-])c(Br)n1CC(=O)c1ccccc1,–,–,–,34.7,–
CC(=O)N1N=C(c2ccco2)CC1c1cccs1 (centres undefined),·,–,·,·,–
O=c1oc2ccccc2cc1-c1nnc(NCc2ccco2)s1,–,–,–,32,–
Cc1ccc(C2C3=C(CCCC3=O)N=C3c4ccccc4C(=O)C32)cc1 (centres undefined),·,–,·,·,–
O=C(COC(=O)c1cc(-c2ccccc2)nc2ccccc12)Nc1ccc2c(c1)OCO2,·,–,·,·,–
Cc1nn(C)c(C)c1/C=N/NC(=O)CCn1nc(C)c([N+](=O)[O-])c1C,·,–,·,·,–
Cc1[nH][nH]c(=O)c1C(c1ccc(-c2ccc(Cl)cc2Cl)o1)c1c(C)[nH][nH]c1=O,·,–,·,·,–
CC1(C)Cc2ccccc2C(NNC(=O)c2ccncc2)=N1,·,–,·,·,–
O=C(CCl)N1N=C(c2ccco2)CC1c1cccs1 (centres undefined),·,1.9,·,·,3.2
COc1cccc(-n2nc(C(=O)N3CC(C)CC(C)C3)c3ccccc3c2=O)c1 (centres undefined),–,–,–,–,–
